Results as given in ChEMBL document CHEMBL4431326, “Tumor Targeting with Novel 6-Substituted Pyrrolo [2,3-d] Pyrimidine Antifolates with Heteroatom Bridge Substitutions via Cellular Uptake by Folate Receptor α and the Proton-Coupled Folate Transporter and Inhibition of de Novo Purine Nucleotide Biosynthesis” (J Med Chem, 2016).
Calls of active or inactive are those of the source. The rule behind the calls is not given here.

Columns and labels:
[1] = biological target: T1, Proton-coupled folate transporter (Homo sapiens) (UniProt Q96NT5); experiment: Inhibition of [3H]MTX uptake at human PCFT expressed in Chinese hamster R2/PCFT4 cells at 1 uM and pH 5.5 measured after 5 mins; assay type: cell-based
T1 sequence (whole entry): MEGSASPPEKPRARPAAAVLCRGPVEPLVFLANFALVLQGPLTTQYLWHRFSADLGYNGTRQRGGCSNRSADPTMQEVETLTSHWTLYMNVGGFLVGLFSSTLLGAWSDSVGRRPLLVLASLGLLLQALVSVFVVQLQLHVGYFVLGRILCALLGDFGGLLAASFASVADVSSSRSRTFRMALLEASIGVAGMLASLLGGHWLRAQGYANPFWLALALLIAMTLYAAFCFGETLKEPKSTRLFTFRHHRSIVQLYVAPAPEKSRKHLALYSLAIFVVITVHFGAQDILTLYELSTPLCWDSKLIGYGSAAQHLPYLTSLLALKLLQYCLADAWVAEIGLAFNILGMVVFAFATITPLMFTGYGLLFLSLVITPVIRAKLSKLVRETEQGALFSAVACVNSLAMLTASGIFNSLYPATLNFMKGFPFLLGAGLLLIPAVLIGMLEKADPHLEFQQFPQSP

[2] = biological target: T1, Proton-coupled folate transporter (Homo sapiens); experiment: Inhibition of [3H]MTX uptake at human PCFT expressed in Chinese hamster R2/PCFT4 cells at 10 uM and pH 6.8 measured after 5 mins; assay type: cell-based
[3] = biological target: T2, Proton-coupled folate transporter (Homo sapiens, UniProt Q96NT5); experiment: Inhibition of [3H]MTX uptake at human PCFT expressed in Chinese hamster R2/PCFT4 cells at pH 5.5 measured after 5 mins by Dixon plot analysis; assay type: cell-based
T2 sequence (Q96NT5 whole entry): T1 sequence (whole entry)

[4] = biological target: T1, Proton-coupled folate transporter (Homo sapiens); experiment: Inhibition of [3H]MTX uptake at human PCFT expressed in Chinese hamster R2/PCFT4 cells at 10 uM and pH 5.5 measured after 5 mins; assay type: cell-based
IGROV-1 [5] = experiment: Antiproliferative activity against human IGROV1 cells expressing human FR-alpha/PCFT assessed as reduction in cell viability measured after 96 hrs in presence of folic acid by Cell-Titer Blue fluorescence analysis; assay type: functional, cell-based; conditions: IGROV-1, 96 h
IGROV-1 [6] = experiment: Antitumor activity against human IGROV1 cells xenografted into folate-deficient diet fed SCID mouse assessed as tumor growth delay at 96 mg/kg, iv administered […] post 2 days of tumor implantation; assay type: functional
[7] = Toxicity in folate-deficient diet fed SCID mouse xenografted with human IGROV1 cells assessed as body weight loss at 96 and 150 mg/kg, iv administered […] post 2 days of tumor implantation measured after 48 hrs of last dosage; assay type: organism-based; conditions: in vivo
In short: (§1)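 Female NCR SCID mice (11 weeks old, ~20 g) are fed a folate-deficient diet from 14 days before implant. IGROV1 fragments (30–60 mg) are trocar-implanted subcutaneously in both flanks, and mice are randomised at 5/group. Tail-vein dosing starts on day 2: 28 mg/kg/inj Q3dx5, or 96 or 150 mg/kg/inj Q3dx4. Vehicle is 5% ethanol, 1% Tween-80, 0.5% NaHCO3 in water at pH 6.5. Caliper tumor mass is (a×b²)/2, T/C is taken when controls reach 700–1200 mg, and weights are recorded daily.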

IGROV-1 [8] = experiment: Antitumor activity against human IGROV1 cells xenografted into folate-deficient diet fed SCID mouse assessed as tumor cell kill at 28 mg/kg, iv administered […] post 2 days of tumor implantation measured on day 20; assay type: functional; in short: as §1
[9] = Toxicity in folate-deficient diet fed SCID mouse xenografted with human IGROV1 cells assessed as body weight loss at 28 mg/kg, iv administered […] post 2 days of tumor implantation measured during compound treatment; assay type: organism-based; conditions: in vivo, 48 h; in short: as §1
IGROV-1 [10] = experiment: Antitumor activity against human IGROV1 cells xenografted into folate-deficient diet fed SCID mouse assessed as tumor growth at 28 mg/kg, iv administered […] post 2 days of tumor implantation measured on day 20 relative to control; assay type: functional; in short: as §1
IGROV-1 [11] = experiment: Antitumor activity against human IGROV1 cells xenografted into folate-deficient diet fed SCID mouse assessed as tumor cell kill at 96 mg/kg, iv administered […] post 2 days of tumor implantation measured on day 20; assay type: functional
IGROV-1 [12] = experiment: Antitumor activity against human IGROV1 cells xenografted into folate-deficient diet fed SCID mouse assessed as tumor growth at 96 mg/kg, iv administered […] post 2 days of tumor implantation measured on day 20 relative to control; assay type: functional
In short: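 Female NCR SCID mice, 11 weeks, ~20 g, on folate-deficient or standard diet from 14 days pre-implant; bilateral s.c. IGROV1 fragments (30–60 mg); 5 mice/group; tail-vein dosing from day 2 (Q3d schedules) in 5% ethanol, 1% Tween-80, 0.5% NaHCO3, water, pH 6.5; caliper mass (a×b²)/2; T/C and T−C delay.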

[13] = Toxicity in standard diet fed SCID mouse xenografted with human IGROV1 cells assessed as body weight loss at 28 mg/kg, iv administered […] post 2 days of tumor implantation measured during compound treatment; assay type: organism-based; conditions: in vivo, 48 h
In short: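 Standard-diet female NCR SCID mice bearing bilateral s.c. IGROV1 fragments; i.v. tail-vein dosing from day 2 post-implant, Q3dx5, vehicle 5% ethanol/1% Tween-80/0.5% NaHCO3 in water, pH 6.5; mice weighed and assessed daily during and after treatment; weight loss recorded as nadir.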

IGROV-1 [14] = experiment: Antiproliferative activity against human IGROV1 cells expressing human FR-alpha/PCFT assessed as reduction in cell viability measured after 96 hrs by Cell-Titer Blue fluorescence analysis; assay type: functional, cell-based; conditions: IGROV-1, 96 h
[15] = Toxicity in folate-deficient diet fed SCID mouse xenografted with human IGROV1 cells assessed as body weight loss at 28 mg/kg, iv administered […] post 2 days of tumor implantation measured after 48 hrs of last dosage; assay type: organism-based; conditions: in vivo; in short: as §1
KB [16] = experiment: Antiproliferative activity against human KB cells expressing human RFC/FR-alpha/PCFT assessed as reduction in cell viability measured after 96 hrs by Cell-Titer Blue fluorescence analysis; assay type: functional, cell-based
[17] = Cytotoxicity in PCFT-null Chinese hamster R2 cells assessed as reduction in cell viability measured after 96 hrs by Cell-Titer Blue fluorescence analysis; assay type: cell-based; conditions: Cricetulus griseus, R2, 96 h
[18] = biological target: Bifunctional purine biosynthesis protein ATIC (Homo sapiens) (UniProt P31939); experiment: Inhibition of AICARFTase in human KB cells expressing RFC/FR-alpha/PCFT assessed as cell growth inhibition measured after 96 hrs in presence of 320 uM AICA by Cell-Titer Blue fluorescence analysis; assay type: cell-based
Chain of Bifunctional purine biosynthesis protein ATIC (Homo sapiens) (P31939 whole entry, looked up): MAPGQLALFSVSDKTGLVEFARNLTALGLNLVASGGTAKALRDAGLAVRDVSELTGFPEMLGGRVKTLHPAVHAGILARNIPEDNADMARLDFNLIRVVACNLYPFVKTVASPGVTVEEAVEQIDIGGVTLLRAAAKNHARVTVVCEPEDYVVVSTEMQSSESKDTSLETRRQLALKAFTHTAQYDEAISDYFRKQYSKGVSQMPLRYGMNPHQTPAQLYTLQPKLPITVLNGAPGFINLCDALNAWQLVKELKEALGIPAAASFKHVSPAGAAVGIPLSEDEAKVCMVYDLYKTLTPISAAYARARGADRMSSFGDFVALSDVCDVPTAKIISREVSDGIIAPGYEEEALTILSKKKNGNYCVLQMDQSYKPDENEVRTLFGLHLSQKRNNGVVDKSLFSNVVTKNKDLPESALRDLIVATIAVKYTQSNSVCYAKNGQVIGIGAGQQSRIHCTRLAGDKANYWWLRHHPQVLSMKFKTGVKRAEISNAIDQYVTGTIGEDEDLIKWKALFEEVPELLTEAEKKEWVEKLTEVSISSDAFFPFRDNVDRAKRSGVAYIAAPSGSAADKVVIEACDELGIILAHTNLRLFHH

[19] = biological target: T3, GAR transformylase/AICAR transformylase (Homo sapiens) (UniProt P31939+P22102); experiment: Inhibition of GARFTase/AICARFTase in human KB cells expressing RFC/FR-alpha/PCFT assessed as cell growth inhibition measured after 96 hrs in presence of 10 uM thymidine by Cell-Titer Blue fluorescence analysis; assay type: cell-based
T3 sequence (P31939 whole entry, looked up, one chain of several): as the sequence (P31939 whole entry, looked up) above

[20] = biological target: T3, GAR transformylase/AICAR transformylase (Homo sapiens); experiment: Inhibition of GARFTase/AICARFTase in human KB cells expressing RFC/FR-alpha/PCFT assessed as cell growth inhibition measured after 96 hrs in presence of 60 uM adenosine by Cell-Titer Blue fluorescence analysis; assay type: cell-based
[21] = biological target: Folate receptor alpha (Homo sapiens) (UniProt P15328); experiment: Displacement of [3H]folic acid from human FR-alpha receptor expressed in Chinese hamster RT16 cells measured after 15 mins relative to folic acid; assay type: cell-based; set-up: concentration or dose not given beside the values
Chain of Folate receptor alpha (Homo sapiens) (P15328 25-234 limits assumed): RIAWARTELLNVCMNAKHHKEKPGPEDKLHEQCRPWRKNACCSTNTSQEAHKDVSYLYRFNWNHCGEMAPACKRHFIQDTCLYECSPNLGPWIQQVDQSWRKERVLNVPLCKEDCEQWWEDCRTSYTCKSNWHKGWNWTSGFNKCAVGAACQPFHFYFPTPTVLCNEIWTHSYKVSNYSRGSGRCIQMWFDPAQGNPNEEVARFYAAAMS

[22] = biological target: T4, Trifunctional purine biosynthetic protein adenosine-3 (Homo sapiens, UniProt P22102); experiment: Inhibition of GARFTase in human KB cells expressing RFC/FR-alpha/PCFT assessed as decrease in incorporation of [14C(U)]-glycine into [14C]formyl GAR incubated for 1 hr followed by addition of [14C(U)]-glycine measured after 16 hrs in presence of azaserine; assay type: cell-based
T4 sequence (P22102 whole entry): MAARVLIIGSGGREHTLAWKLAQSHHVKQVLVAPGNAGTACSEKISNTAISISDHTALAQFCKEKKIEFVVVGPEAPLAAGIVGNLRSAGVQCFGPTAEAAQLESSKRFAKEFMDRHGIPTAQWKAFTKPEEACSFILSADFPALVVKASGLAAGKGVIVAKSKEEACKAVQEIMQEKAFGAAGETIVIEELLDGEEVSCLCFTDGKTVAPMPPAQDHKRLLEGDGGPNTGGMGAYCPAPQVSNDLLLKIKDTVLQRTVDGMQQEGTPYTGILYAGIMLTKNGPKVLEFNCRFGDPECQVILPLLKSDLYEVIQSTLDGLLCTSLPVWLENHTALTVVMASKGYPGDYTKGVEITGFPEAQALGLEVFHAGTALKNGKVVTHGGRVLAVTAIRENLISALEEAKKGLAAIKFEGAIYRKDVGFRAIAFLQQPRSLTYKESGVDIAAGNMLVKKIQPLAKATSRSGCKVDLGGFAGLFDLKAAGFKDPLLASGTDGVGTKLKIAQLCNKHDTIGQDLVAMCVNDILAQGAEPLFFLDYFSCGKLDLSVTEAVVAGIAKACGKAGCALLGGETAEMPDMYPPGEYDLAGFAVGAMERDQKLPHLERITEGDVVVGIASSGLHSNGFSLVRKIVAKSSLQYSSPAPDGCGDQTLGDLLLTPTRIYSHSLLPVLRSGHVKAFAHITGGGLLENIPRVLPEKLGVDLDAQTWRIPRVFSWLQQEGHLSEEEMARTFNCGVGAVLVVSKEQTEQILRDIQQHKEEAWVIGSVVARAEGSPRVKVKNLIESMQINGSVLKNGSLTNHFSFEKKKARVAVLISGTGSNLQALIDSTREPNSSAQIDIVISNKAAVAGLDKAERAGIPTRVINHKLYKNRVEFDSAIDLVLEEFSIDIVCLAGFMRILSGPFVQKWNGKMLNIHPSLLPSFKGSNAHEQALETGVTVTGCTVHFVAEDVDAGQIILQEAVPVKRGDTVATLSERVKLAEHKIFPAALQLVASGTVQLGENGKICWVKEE

[23] = Cytotoxicity in RFC-null Chinese hamster R2 cells assessed as reduction in cell viability measured after 96 hrs by Cell-Titer Blue fluorescence analysis; assay type: cell-based; conditions: Cricetulus griseus, R2, 96 h
[24] = biological target: T4, Trifunctional purine biosynthetic protein adenosine-3; experiment: Inhibition of recombinant N-terminal 6His-tagged human GARFTase assessed as formation of 5,8-dideazafolate from 10-formyl-5,8-dideazafolic acid measured at every 15 seconds over 20 min by spectrophotometric analysis
KB [25] = experiment: Antiproliferative activity against human KB cells expressing human RFC/FR-alpha/PCFT assessed as reduction in cell viability measured after 96 hrs in presence of folic acid by Cell-Titer Blue fluorescence analysis; assay type: functional, cell-based

inhibition [1] | inhibition [2] | Ki [3] [µM] | inhibition [4] | SMILES | IC50 (IGROV-1 [5]) [µM] | IC50 (KB [16]) [µM] | IC50 [17] [µM] | inhibition [18] | inhibition [19] | inhibition [20] | inhibition [21] [%] | IC50 [22] [µM] | IC50 [23] [µM] | Ki [24] [µM] | IC50 (KB [25]) [µM] | also measured
Active | 40 to 60% | 0.22 | Active | Nc1nc2[nH]c(CCCc3ccc(C(=O)N[C@@H](CCC(=O)O)C(=O)O)cc3)cc2c(=O)[nH]1 | > 1 |  |  |  |  |  |  |  |  |  |  | 
 |  |  |  | Nc1nc2[nH]c(CCCc3ccc(C(=O)N[C@@H](CCC(=O)O)C(=O)O)s3)cc2c(=O)[nH]1 | 0.213 |  |  |  |  |  |  |  |  |  |  | Time (IGROV-1 [6]): 9 days; Activity [7]: Non-Toxic; LCK (IGROV-1 [8]): 1.4; Activity [9]: 15%; T/C (IGROV-1 [10]): 35%; LCK (IGROV-1 [11]): 1.4; T/C (IGROV-1 [12]): 29%; Activity [13]: Non-Toxic; IC50 (IGROV-1 [14]): 0.00095 µM; Activity [15]: Non-Toxic
30 to 60% | Active | 0.73 | 80 to 90% | Nc1nc2[nH]c(CCN(C=O)c3ccc(C(=O)N[C@@H](CCC(=O)O)C(=O)O)cc3)cc2c(=O)[nH]1 |  | 0.00209 | > 1 | Active | Active | inactive | < 15 | 0.00211 | > 1 | 0.099 | > 1 | 

SMILES | inhibition [1] | inhibition [2] | Ki [3] [µM] | inhibition [4] | IC50 (IGROV-1 [5]) [µM] | IC50 (KB [16]) [µM] | IC50 [17] [µM] | inhibition [18] | inhibition [19] | inhibition [20] | inhibition [21] [%] | IC50 [22] [µM] | IC50 [23] [µM] | Ki [24] [µM] | IC50 (KB [25]) [µM] | also measured
CC(=O)N(CCc1cc2c(=O)[nH]c(N)nc2[nH]1)c1ccc(C(=O)N[C@@H](CCC(=O)O)C(=O)O)cc1 | 30 to 60% | Active | 1.68 | 80 to 90% |  | 0.00257 | > 1 | Active | Active | inactive | < 15 | 0.00558 | > 1 | 0.062 | > 1 | 
